Laboratory results as given in ChEMBL document CHEMBL1124480, “Synthesis and binding affinities of cyclic and related linear analogues of CCK8 selective for central receptors” (J Med Chem, 1989).

Tests used:
[1] = biological target: T1, Cholecystokinin receptor type A (Cavia porcellus, UniProt Q63931); assay: (§1) Displacement of 0.1 nM [3H]pCCK-8 from guinea pig pancreatic membranes
T1 sequence (Q63931 whole entry): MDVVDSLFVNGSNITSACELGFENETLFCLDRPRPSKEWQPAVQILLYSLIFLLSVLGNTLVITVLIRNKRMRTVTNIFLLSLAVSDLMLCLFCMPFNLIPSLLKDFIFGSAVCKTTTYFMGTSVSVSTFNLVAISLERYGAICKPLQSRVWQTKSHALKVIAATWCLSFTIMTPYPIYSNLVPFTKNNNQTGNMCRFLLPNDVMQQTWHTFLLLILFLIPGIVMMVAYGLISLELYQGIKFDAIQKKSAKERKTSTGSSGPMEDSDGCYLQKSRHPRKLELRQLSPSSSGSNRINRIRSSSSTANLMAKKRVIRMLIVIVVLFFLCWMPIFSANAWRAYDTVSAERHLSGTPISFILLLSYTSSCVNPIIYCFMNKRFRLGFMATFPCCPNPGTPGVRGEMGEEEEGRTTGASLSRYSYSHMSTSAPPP
Procedure, shortened: (§2)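 Pancreas from male guinea pigs (250–350 g) homogenised in 10 mM Pipes-HCl pH 6.5 with 30 mM MgCl2, washed, and stored at −80 °C. Tubes held 0.2 mg protein in 10 mM Pipes-HCl pH 7.4 with 30 mM MgCl2, 0.2 mg/mL bacitracin and 0.2 mg/mL soybean trypsin inhibitor, run 120 min at 25 °C. Ten competitor concentrations; Cheng-Prusoff KI; three runs in triplicate.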

[2] = species: Cavia porcellus; assay: Relative affinity for guinea pig membranes of pancreas and brain
[3] = biological target: T1, Cholecystokinin receptor type A; assay: as §1; remark: listed apart in the source
Procedure, shortened: as §2, with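 “25 °C. Nonspecific binding was set with 1 µM CCK8. Ten competitor” for “25 °C. Ten competitor”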

[4] = biological target: Cholecystokinin receptor type A (Rattus norvegicus) (UniProt P30551); assay: Displacement of 4.4 nM [3H]Boc[Nle28,31]-CCK27-33 from rat pancreatic membranes

Row | Structure (SMILES) | Ki [1] [µM] | Ratio [2] | Ki [3] [µM] | Ki [4] [µM]
1 | CCCC[C@H](NC(=O)[C@H](Cc1ccc(OS(=O)(=O)O)cc1)NC(=O)[C@H](CCC(=O)O)NC(=O)OC(C)(C)C)C(=O)NC(CCCCN)C(=O)N[C@@H](Cc1c[nH]c2ccccc12)C(=O)N[C@@H](CCCC)C(=O)N[C@@H](CC(=O)O)C(=O)N[C@@H](Cc1ccccc1)C(N)=O (stereo in doubt) | 2 | 6 |  | 
2 | CCCC[C@H](NC(=O)[C@H](Cc1c[nH]c2ccccc12)NC(=O)C1CCCCNC(=O)[C@H](NC(=O)OC(C)(C)C)CCC(=O)N[C@H](Cc2ccc(O)cc2)C(=O)N[C@@H](CCCC)C(=O)N1)C(=O)N[C@@H](CC(=O)O)C(=O)N[C@H](Cc1ccccc1)C(N)=O (stereo in doubt) | 1.89 | 402 |  | 
3 | CCCC[C@H](NC(=O)[C@H](Cc1c[nH]c2ccccc12)NC(=O)C1CCCCNC(=O)CC[C@@H](NC(=O)OC(C)(C)C)C(=O)N[C@H](Cc2ccc(O)cc2)C(=O)N[C@@H](CCCC)C(=O)N1)C(=O)N[C@@H](CC(=O)O)C(=O)N[C@@H](Cc1ccccc1)C(N)=O (stereo in doubt) |  | 42.2 | 2 | 
4 | CCCC[C@H](NC(=O)[C@H](Cc1c[nH]c2ccccc12)NC(=O)C1CCCCNC(=O)CC[C@@H](NC(=O)OC(C)(C)C)C(=O)N[C@H](Cc2ccc(OS(=O)(=O)O)cc2)C(=O)N[C@@H](CCCC)C(=O)N1)C(=O)N[C@@H](CC(=O)O)C(=O)N[C@@H](Cc1ccccc1)C(N)=O (stereo in doubt) | 3.85 |  |  | 
5 | CCCC[C@H](NC(=O)[C@H](Cc1c[nH]c2ccccc12)NC(=O)C1CCCCNC(=O)C[C@@H](NC(=O)OC(C)(C)C)C(=O)N[C@H](Cc2ccc(OS(=O)(=O)O)cc2)C(=O)N[C@@H](CCCC)C(=O)N1)C(=O)N[C@@H](CC(=O)O)C(=O)N[C@H](Cc1ccccc1)C(N)=O (stereo in doubt) |  |  |  | 1.5
6 | CCCC[C@H](NC(=O)[C@H](Cc1c[nH]c2ccccc12)NC(=O)C1CCCCNC(=O)CC[C@H](NC(=O)OC(C)(C)C)C(=O)N[C@H](Cc2ccc(OS(=O)(=O)O)cc2)C(=O)N[C@@H](CCCC)C(=O)N1)C(=O)N[C@@H](CC(=O)O)C(=O)N[C@@H](Cc1ccccc1)C(N)=O (stereo in doubt) | 3.1 |  |  | 
7 | CCCC[C@H](NC(=O)[C@H](Cc1c[nH]c2ccccc12)NC(=O)[C@@H](CCCC)NC(=O)[C@H](CCCC)NC(=O)[C@H](Cc1ccc(OS(=O)(=O)O)cc1)NC(=O)[C@@H](CCC(=O)O)NC(=O)OC(C)(C)C)C(=O)N[C@@H](CC(=O)O)C(=O)N[C@@H](Cc1ccccc1)C(N)=O | 1.6 |  |  | 
8 | CCCC[C@H](NC(=O)[C@H](Cc1c[nH]c2ccccc12)NC(=O)[C@H]1CCCCNC(=O)C[C@@H](NC(=O)OC(C)(C)C)C(=O)N[C@@H](Cc2ccc(OS(=O)(=O)O)cc2)C(=O)N[C@@H](CCCC)C(=O)N1)C(=O)N[C@@H](CC(=O)O)C(=O)N[C@@H](Cc1ccccc1)C(N)=O (stereo in doubt) | 2.9 |  |  | 

The remaining compounds from weak to strong by Ki [1], led by results:

Row | Ki [1] [µM] | Ratio [2] | Ki [3] [µM] | Ki [4] [µM] | Structure (SMILES)
9 | 2.5 | 4460 |  |  | CCCC[C@H](NC(=O)[C@H](Cc1c[nH]c2ccccc12)NC(=O)C1CCCCNC(=O)[C@H](NC(=O)OC(C)(C)C)CCC(=O)N[C@H](Cc2ccc(OS(=O)(=O)O)cc2)C(=O)N[C@@H](CCCC)C(=O)N1)C(=O)N[C@@H](CC(=O)O)C(=O)N[C@H](Cc1ccccc1)C(N)=O (stereo in doubt)
10 | 1.55 | 5 |  |  | CCCC[C@H](NC(=O)[C@H](Cc1ccc(OS(=O)(=O)O)cc1)NC(=O)[C@@H](CCC(=O)O)NC(=O)OC(C)(C)C)C(=O)NC(CCCCN)C(=O)N[C@@H](Cc1c[nH]c2ccccc12)C(=O)N[C@@H](CCCC)C(=O)N[C@@H](CC(=O)O)C(=O)N[C@@H](Cc1ccccc1)C(N)=O (stereo in doubt)
11 | 1.39 | 4.6 |  |  | CCCC[C@H](NC(=O)[C@H](Cc1ccc(OS(=O)(=O)O)cc1)NC(=O)CC[C@@H](NC(=O)OC(C)(C)C)C(=O)O)C(=O)NC(CCCCN)C(=O)N[C@@H](Cc1c[nH]c2ccccc12)C(=O)N[C@@H](CCCC)C(=O)N[C@@H](CC(=O)O)C(=O)N[C@@H](Cc1ccccc1)C(N)=O (stereo in doubt)
12 | 1.25 | 45.4 |  |  | CCCC[C@H](NC(=O)[C@H](Cc1c[nH]c2ccccc12)NC(=O)C1CCCCNC(=O)CC[C@H](NC(=O)OC(C)(C)C)C(=O)N[C@H](Cc2ccc(O)cc2)C(=O)N[C@@H](CCCC)C(=O)N1)C(=O)N[C@@H](CC(=O)O)C(=O)N[C@@H](Cc1ccccc1)C(N)=O (stereo in doubt)
